Test results from ChEMBL document CHEMBL3734693, “Discovery of potent, selective, and orally bioavailable inhibitors of interleukin-1 receptor-associate kinase-4” (Bioorg Med Chem Lett, 2015).
≈ marks a conversion by molar mass, not a printed value.

Experiments:
[1] = target: T1, Interleukin-1 receptor-associated kinase 4 (Homo sapiens, UniProt Q9NWZ3); test: Inhibition of recombinant full length IRAK-4 (unknown origin) using the biotinylated substrate RRRVTSPARRS by chemiluminescent ELISA
T1 sequence (Q9NWZ3 whole entry): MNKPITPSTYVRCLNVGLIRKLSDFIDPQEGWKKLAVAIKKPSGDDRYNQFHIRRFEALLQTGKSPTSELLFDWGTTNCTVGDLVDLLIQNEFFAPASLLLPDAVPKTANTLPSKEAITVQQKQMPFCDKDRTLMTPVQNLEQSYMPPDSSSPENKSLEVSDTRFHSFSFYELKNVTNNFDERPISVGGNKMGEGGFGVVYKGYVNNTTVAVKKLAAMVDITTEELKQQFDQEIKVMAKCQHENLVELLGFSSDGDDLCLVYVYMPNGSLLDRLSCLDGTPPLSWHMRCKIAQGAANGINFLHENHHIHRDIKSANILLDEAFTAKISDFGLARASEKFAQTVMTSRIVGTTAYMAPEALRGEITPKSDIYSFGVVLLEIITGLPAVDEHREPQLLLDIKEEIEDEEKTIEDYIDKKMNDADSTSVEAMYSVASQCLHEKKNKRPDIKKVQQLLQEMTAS

[2] = target: Interleukin-1 receptor-associated kinase 1 (Homo sapiens, UniProt P51617); test: Inhibition of IRAK-1 (unknown origin)
Sequence of Interleukin-1 receptor-associated kinase 1 (P51617 whole entry): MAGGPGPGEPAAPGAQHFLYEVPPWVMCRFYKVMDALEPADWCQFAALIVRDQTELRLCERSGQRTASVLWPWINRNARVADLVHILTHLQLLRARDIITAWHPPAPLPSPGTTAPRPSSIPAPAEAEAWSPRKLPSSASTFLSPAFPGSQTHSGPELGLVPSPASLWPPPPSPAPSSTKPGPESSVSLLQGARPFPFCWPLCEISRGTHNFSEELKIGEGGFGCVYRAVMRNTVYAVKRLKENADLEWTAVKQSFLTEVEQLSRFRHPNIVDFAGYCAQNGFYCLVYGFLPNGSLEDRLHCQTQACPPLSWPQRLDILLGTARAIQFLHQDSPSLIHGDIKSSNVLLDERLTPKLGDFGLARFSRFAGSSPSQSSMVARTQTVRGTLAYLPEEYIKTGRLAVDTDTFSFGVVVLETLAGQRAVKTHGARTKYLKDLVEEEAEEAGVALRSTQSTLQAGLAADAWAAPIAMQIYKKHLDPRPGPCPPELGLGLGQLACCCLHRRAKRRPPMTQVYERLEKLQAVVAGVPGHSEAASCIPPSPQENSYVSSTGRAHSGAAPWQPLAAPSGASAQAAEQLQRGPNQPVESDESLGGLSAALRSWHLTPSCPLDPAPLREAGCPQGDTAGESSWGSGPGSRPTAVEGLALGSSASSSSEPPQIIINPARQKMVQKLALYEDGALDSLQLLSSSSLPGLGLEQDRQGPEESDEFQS

[3] = target: T2, Mitogen-activated protein kinase kinase kinase 7 (Homo sapiens, UniProt O43318); test: Inhibition of TAK1 (unknown origin)
T2 sequence (O43318 whole entry): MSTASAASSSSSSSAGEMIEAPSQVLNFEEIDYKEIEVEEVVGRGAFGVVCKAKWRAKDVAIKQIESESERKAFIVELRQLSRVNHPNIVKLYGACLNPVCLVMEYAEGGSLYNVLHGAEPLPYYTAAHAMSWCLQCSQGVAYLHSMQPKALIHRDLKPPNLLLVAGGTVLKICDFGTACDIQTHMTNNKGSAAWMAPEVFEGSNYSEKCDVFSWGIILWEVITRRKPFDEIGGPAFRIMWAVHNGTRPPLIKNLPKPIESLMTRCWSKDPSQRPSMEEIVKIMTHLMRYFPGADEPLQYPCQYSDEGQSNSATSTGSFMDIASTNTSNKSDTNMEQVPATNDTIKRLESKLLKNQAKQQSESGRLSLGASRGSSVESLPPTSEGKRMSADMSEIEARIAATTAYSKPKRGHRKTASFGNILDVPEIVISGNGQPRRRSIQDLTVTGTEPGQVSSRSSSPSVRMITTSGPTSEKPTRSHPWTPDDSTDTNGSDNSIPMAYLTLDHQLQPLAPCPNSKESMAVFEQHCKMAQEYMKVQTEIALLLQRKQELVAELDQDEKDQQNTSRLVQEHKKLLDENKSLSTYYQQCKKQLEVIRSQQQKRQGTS

[4] = Inhibition of Interleukin-1 induced Nuclear factor-kappa-B activation in primary human monocyte by electrophoretic mobility shift assay
[5] = Oral bioavailability in rat at 2 mg/kg; format: ADME, organism-based; conditions: in vivo
Method in brief: (§1)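 Rats were given the compound intravenously at 0.5 mg/kg and orally at 2.0 mg/kg. Clearance, half-life, AUC and oral bioavailability were determined from these two dosings.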

Rattus norvegicus = test: AUC in rat at 0.5 mg/kg, iv and 2 mg/kg, po; format: ADME, organism-based; conditions: in vivo; method in brief: as §1
[6] = Clearance in rat at 0.5 mg/kg, iv and 2 mg/kg, po; format: ADME, organism-based; conditions: in vivo; method in brief: as §1
[7] = Half-life in rat at 0.5 mg/kg, iv and 2 mg/kg, po; format: ADME, organism-based; conditions: in vivo; method in brief: as §1
[8] = Permeability of the compound; format: ADME; conditions: not told; read-out: permeability
[9] = Solubility of the compound at pH 7.4; format: physicochemical; conditions: buffer
Homo sapiens [10] = species: Homo sapiens; test: Selectivity for recombinant IRAK-4 (unknown origin) over Akt1 (unknown origin)
Homo sapiens [11] = species: Homo sapiens; test: Selectivity for recombinant IRAK-4 (unknown origin) over pp60SRC (unknown origin)
Homo sapiens [12] = species: Homo sapiens; test: Selectivity for recombinant IRAK-4 (unknown origin) over EGFRK (unknown origin)
Homo sapiens [13] = species: Homo sapiens; test: Selectivity for recombinant IRAK-4 (unknown origin) over PKA (unknown origin)
Homo sapiens [14] = species: Homo sapiens; test: Selectivity for recombinant IRAK-4 (unknown origin) over PKC (unknown origin)
Homo sapiens [15] = species: Homo sapiens; test: Ratio of Ki for IRAK-1 (unknown origin) to Ki for recombinant full length IRAK-4 (unknown origin)
Homo sapiens [16] = species: Homo sapiens; test: Selectivity for recombinant IRAK-4 (unknown origin) over CaMK (unknown origin)
Homo sapiens [17] = species: Homo sapiens; test: Selectivity for recombinant IRAK-4 (unknown origin) over LCK (unknown origin)
Homo sapiens [18] = species: Homo sapiens; test: Ratio of Ki for TAK1 (unknown origin) to Ki for recombinant full length IRAK-4 (unknown origin)
Homo sapiens [19] = species: Homo sapiens; test: Selectivity for recombinant IRAK-4 (unknown origin) over CDK2 (unknown origin)

SMILES	Ki [1] [µM]	Ki [2] [µM]	Ki [3] [µM]	IC50 [4] [µM]	other results
CC(C)(C)C(=O)Oc1ccc2c(c1)nc(NC(=O)c1cccc([N+](=O)[O-])c1)n2-c1ccc(CCCO)cc1	–	–	–	–	IC50 [1]: 0.15 µM; IC50 [2]: 0.9 µM
O=C(Nc1nc2cc(CN3CCCCC3)ccc2n1[C@H]1CC[C@@H](CO)CC1)c1cccc(C(F)(F)F)c1	0.00042	0.072	0.13	< 0.1	–
O=C(Nc1nc2cc(CN3CCCCC3)ccc2n1-c1ccccc1)c1cccc(C(F)(F)F)c1	0.0028	0.608	2.5	0.3	bioavailability [5]: 46%; AUC (Rattus norvegicus): 1.02 µg·h/mL; clearance [6]: 0.54 L/h/kg; half-life [7]: 23.7 h
O=C(Nc1nc2cc(CN3CCCCC3)ccc2n1-c1ccccc1)c1cccc([N+](=O)[O-])c1	0.0082	0.374	0.8	0.1	–
O=C(Nc1nc2cc(F)ccc2n1[C@H]1CC[C@H](O)CC1)c1cccc([N+](=O)[O-])c1	0.0065	–	–	–	–
O=C(Nc1nc2cc(CN3CCOCC3)ccc2n1[C@H]1CC[C@H](O)CC1)c1cccc([N+](=O)[O-])c1	0.0038	–	–	–	Papp [8]: < 10 nm/s; solubility [9]: 29 µg/mL (≈ 60.5 µM)
O=C(Nc1nc2cc(F)ccc2n1CCCO)c1cccc([N+](=O)[O-])c1	0.0385	–	–	–	–
O=C(Nc1nc2cc(F)ccc2n1[C@H]1CC[C@@H](CO)C1)c1cccc([N+](=O)[O-])c1	0.0078	–	–	–	–
O=C(Nc1nc2cc(CN3CCCC3=O)ccc2n1[C@H]1CC[C@H](O)CC1)c1cccc([N+](=O)[O-])c1	0.0005	–	–	–	Papp [8]: < 10 nm/s; solubility [9]: 0.8 µg/mL (≈ 1.68 µM)
O=C(Nc1nc2cc(F)ccc2n1[C@H]1CC[C@H](CO)C1)c1cccc([N+](=O)[O-])c1	0.011	–	–	–	–
O=C(Nc1nc2cc(F)ccc2n1[C@H]1CC[C@@H](CO)CC1)c1cccc([N+](=O)[O-])c1	0.0016	–	–	–	–
O=C(Nc1nc2cc(CN3CCCCC3)ccc2n1-c1ccc(CCO)cc1)c1cccc(C(F)(F)F)c1	0.0013	0.012	0.7	< 0.1	bioavailability [5]: 19%; AUC (Rattus norvegicus): 0.175 µg·h/mL; clearance [6]: 2.2 L/h/kg; half-life [7]: 1.3 h
O=C(Nc1nc2cc(F)ccc2n1[C@H]1CC[C@H](CO)CC1)c1cccc([N+](=O)[O-])c1	0.0064	–	–	–	–
O=C(Nc1nc2ccc(F)cc2[nH]1)c1cccc([N+](=O)[O-])c1	4.5	–	–	–	–
O=C(Nc1nc2cc(CN3CCCCC3)ccc2n1[C@H]1CC[C@H](O)CC1)c1cccc([N+](=O)[O-])c1	0.0028	0.018	0.015	–	bioavailability [5]: 16%; AUC (Rattus norvegicus): 0.124 µg·h/mL; Selectivity ratio (Homo sapiens [10]): > 100; Selectivity ratio (Homo sapiens [11]): > 100; Selectivity ratio (Homo sapiens [12]): > 100; clearance [6]: 2.5 L/h/kg; Papp [8]: 66 nm/s; Selectivity ratio (Homo sapiens [13]): > 100; half-life [7]: 2.1 h; Selectivity ratio (Homo sapiens [14]): > 100; Ratio Ki (Homo sapiens [15]): 6.4; solubility [9]: > 50 µg/mL; Selectivity ratio (Homo sapiens [16]): > 100; Selectivity ratio (Homo sapiens [17]): > 100; Ratio Ki (Homo sapiens [18]): 5.3; Selectivity ratio (Homo sapiens [19]): > 100
O=C(Nc1nc2cc(CO)ccc2n1[C@H]1CC[C@H](O)CC1)c1cccc([N+](=O)[O-])c1	0.011	–	–	–	Papp [8]: < 10 nm/s; solubility [9]: 4.9 µg/mL (≈ 11.9 µM)
CC(C)(C)C(=O)Nc1ccc2c(c1)nc(NC(=O)c1cccc(C(F)(F)F)c1)n2[C@H]1CC[C@@H](CO)CC1	0.00034	–	2.5	0.1	–
O=C(Nc1nc2cc(CN3CCCCC3)ccc2n1[C@H]1CC[C@@H](CO)CC1)c1cccc([N+](=O)[O-])c1	0.0007	0.048	0.03	–	bioavailability [5]: 10%; AUC (Rattus norvegicus): 0.084 µg·h/mL; clearance [6]: 2.4 L/h/kg; half-life [7]: 4.8 h; Ratio Ki (Homo sapiens [15]): 68; Ratio Ki (Homo sapiens [18]): 43
O=C(Nc1nc2ccc(CO)cc2n1[C@H]1CC[C@@H](CO)CC1)c1cccc(C(F)(F)F)c1	0.00048	–	1.3	< 0.1	–
